Here are results for two molecules from ChEMBL document CHEMBL4145447, “4-arylamidobenzyl substituted 5-bromomethylene-2(5H)-furanones for chronic bacterial infection” (Eur J Med Chem, 2018).

For orientation: inhibition means how much of the control response was suppressed.

Data set [1] has as its system RAW264.7. Put plainly: Anti-inflammatory activity in mouse RAW264.7 cells assessed as inhibition of LPS-induced TNF-alpha production by measuring TNF-alpha level at 10 uM preincubated for 2 hrs followed by LPS stimulation and measured after 12 hrs by ELISA (reference value: 21561.3 +/- 857 pg/ml). The format is functional. For orientation: In an ELISA, binding on a coated surface is turned into a signal by an enzyme label.

In data set [2] the test system is RAW264.7. Put plainly: Anti-inflammatory activity in mouse RAW264.7 cells assessed as inhibition of LPS-induced NO production at 10 uM preincubated for 2 hrs followed by LPS stimulation and measured after 48 hrs by Griess method relative to control. Type of data set: functional. The essentials:
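RAW264.7 cells seeded at 5 × 10^4/well and cultured 18 h, then given 10 µM compound plus LPS 100 ng/mL for 48 h at 37 °C. Supernatant mixed 1:1 with Griess reagent (1% sulfanilamide, 0.1% naphthylethylenediamine in 5% phosphoric acid) for 10 min; nitrite read at OD540.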
(In general: Griess reagent forms a coloured azo dye with nitrite.)

For data set [3], the target named is T1, Peroxisome proliferator-activated receptor gamma (Mus musculus) (UniProt P37238).
T1 sequence (whole entry): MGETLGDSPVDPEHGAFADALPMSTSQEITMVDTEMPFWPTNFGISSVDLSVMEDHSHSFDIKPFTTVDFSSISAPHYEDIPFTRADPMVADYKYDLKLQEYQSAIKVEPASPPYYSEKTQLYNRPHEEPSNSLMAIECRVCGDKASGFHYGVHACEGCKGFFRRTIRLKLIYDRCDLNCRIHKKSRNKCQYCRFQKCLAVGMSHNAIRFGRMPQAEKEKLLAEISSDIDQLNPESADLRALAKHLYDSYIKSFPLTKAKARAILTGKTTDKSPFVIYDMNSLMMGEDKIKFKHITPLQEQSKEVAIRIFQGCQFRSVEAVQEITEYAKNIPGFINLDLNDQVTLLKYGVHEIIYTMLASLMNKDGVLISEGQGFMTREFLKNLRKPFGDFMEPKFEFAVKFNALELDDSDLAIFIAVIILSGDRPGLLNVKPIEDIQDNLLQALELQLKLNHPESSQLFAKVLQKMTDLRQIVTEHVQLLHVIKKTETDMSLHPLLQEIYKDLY
Put plainly: Agonist activity at PPARgamma in mouse RAW264.7 cells assessed as inhibition of LPS-induced NF-kB p65 phosphorylation at 10 uM preincubated for 1 hr followed by LPS stimulation and measured after 4 hrs in presence of PPARgamma antagonist GW9662 by Western blot analysis. The format is cell-based. The essentials:
(§1)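 Western blot: RAW264.7 cells (2 × 10^6/well) pretreated 1 h with compound (10 µM), antagonist GW9662 (5 µM) where stated, then LPS 500 ng/mL for 4 h. Lysis on ice with PMSF, BCA-normalised protein on SDS gels, PVDF transfer, milk block, phospho- and total-protein primary antibodies, HRP secondary, ECL detection. Densitometry normalised to internal control; n = 3.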
(In general: A western blot detects proteins with antibodies after separation by electrophoresis.)

In data set [4] the test system is RAW264.7. Put plainly: Anti-inflammatory activity in mouse RAW264.7 cells assessed as inhibition of LPS-induced IL-6 production by measuring […] level at 10 uM preincubated for 2 hrs followed by LPS stimulation and measured after 12 hrs by ELISA (reference value: 175.2 +/- 10.2 pg/ml). The format is functional.
Data set [5] deals with T1, Peroxisome proliferator-activated receptor gamma (Mus musculus). Put plainly: Agonist activity at PPARgamma in mouse RAW264.7 cells assessed as inhibition of LPS-induced IkB-alpha phosphorylation at Ser32/36 residues at 10 uM preincubated for 1 hr followed by LPS stimulation and measured after 4 hrs by Western blot analysis. The format is cell-based. The essentials: as §1

Data set [6] concerns RAW264.7. Put plainly: Anti-inflammatory activity in mouse RAW264.7 cells assessed as inhibition of LPS-induced TNF-alpha production by measuring TNF-alpha level at 10 uM preincubated for 2 hrs followed by LPS stimulation and measured after 6 hrs by ELISA (reference value: 11922 +/- 628.4 pg/ml). Type of data set: functional.
The nature of data set [7]: Cytotoxicity against mouse RAW264.7 cells assessed as cell viability at 10 uM after 48 hrs by MTT assay relative to control. Type of data set: cell-based. The conditions noted are these: read-out: Activity. In a few lines: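 MTT viability: RAW264.7 cells (4 × 10^4/well) in DMEM + 10% FBS exposed to compounds diluted in DMEM for 48 h. MTT 0.5 mg/mL added for 4 h in the dark, formazan dissolved in DMSO, read at 570 nm. Viability = treated/medium-only control × 100; three independent experiments.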

Data set [8] deals with T1, Peroxisome proliferator-activated receptor gamma (Mus musculus). Put plainly: Agonist activity at PPARgamma in mouse RAW264.7 cells assessed as inhibition of LPS-induced MAPK p38 phosphorylation at Thr180/Tyr182 residues at 10 uM preincubated for 1 hr followed by LPS stimulation and measured after 4 hrs in presence of PPARgamma antagonist GW9662 by Western blot analysis. Type of data set: cell-based. In a few lines: as §1

The test system of data set [9] is Pseudomonas aeruginosa PAO1. Put plainly: Inhibition of Pseudomonas aeruginosa PAO1 GFP-fused quorum sensing rhlA at 10 uM measured every 15 mins up to 12 hrs by GFP reporter gene assay relative to control. The essentials: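 GFP reporter strains of P. aeruginosa PAO1 (lasB-, rhlA- or pqsA-promoter fused to unstable gfp(ASV)) grown overnight in LB at 37 °C, 200 rpm, 18 h, then diluted 1:100. Culture mixed 1:1 with compound diluted in LB from 10 mM DMSO stock (0.1% DMSO final). Fluorescence (ex 485/em 528 nm) read every 15 min at 37 °C for ≥12 h.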

For data set [10], the target named is T1, Peroxisome proliferator-activated receptor gamma (Mus musculus). Put plainly: Agonist activity at PPARgamma in mouse RAW264.7 cells assessed as inhibition of LPS-induced IkB-alpha phosphorylation at Ser32/36 residues at 10 uM preincubated for 1 hr followed by LPS stimulation and measured after 4 hrs in presence of PPARgamma antagonist GW9662 by Western blot analysis. Type of data set: cell-based. In a few lines:
as §1

For data set [11] the target is unchanged. Put plainly: Agonist activity at PPARgamma in mouse RAW264.7 cells assessed as inhibition of LPS-induced NF-kB p65 phosphorylation at 10 uM preincubated for 1 hr followed by LPS stimulation and measured after 4 hrs by Western blot analysis. Type of data set: cell-based. In a few lines: as §1
The subject of data set [12] is Pseudomonas aeruginosa. Put plainly: Growth inhibition of Pseudomonas aeruginosa PAO1 at 5 to 100 uM measured every 15 mins up to 12 hrs. The format is organism-based. The conditions noted are these: in vitro. In a few lines:
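Growth of P. aeruginosa PAO1 was run like the reporter assay. The overnight LB culture was diluted in fresh LB and mixed in equal parts with compound diluted in LB, then growth was monitored in 96-well plates.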

Data set [13] deals with RAW264.7. Put plainly: Anti-inflammatory activity in mouse RAW264.7 cells assessed as inhibition of LPS-induced TNF-alpha production by measuring TNF-alpha level at 10 uM preincubated for 2 hrs followed by LPS stimulation and measured after 24 hrs by ELISA (reference value: 24216 +/- 498.7 pg/ml). The format is functional.
For data set [14], the target named is T1, Peroxisome proliferator-activated receptor gamma (Mus musculus). Put plainly: Agonist activity at PPARgamma in mouse RAW264.7 cells assessed as inhibition of LPS-induced ERk1/2 phosphorylation at Thr202/Tyr204 residues at 10 uM preincubated for 1 hr followed by LPS stimulation and measured after 4 hrs in presence of PPARgamma antagonist GW9662 by Western blot analysis. The format is cell-based. In a few lines:
as §1

For data set [15], the system named is RAW264.7. Put plainly: Anti-inflammatory activity in mouse RAW264.7 cells assessed as inhibition of LPS-induced IL-6 production by measuring IL-6 level at 10 uM preincubated for 2 hrs followed by LPS stimulation and measured after 24 hrs by ELISA (reference value: 407.6 +/- 16.7 pg/ml).

Active and inactive are the calls of the source. The rule behind the calls is not given here.

On to `O=C(Cc1ccc(F)cc1)Nc1ccc(CC2=CC(=O)OC2=CBr)cc1`, for which the Activity in [1] turned out to be 13362.7 pg/mL; in [4] it was 66.3 pg/mL; in data set [6] it was 7524.7 pg/mL; in data set [13], 18322 pg/mL; in data set [15] it was 145.2 pg/mL. Besides, the inhibition at 10 µM in [2] turned out to be 73.7%. Besides, the inhibition result in [3], in data set [8], in data set [10] and in [14] was “inactive” throughout. The inhibition entry in data set [5] and in [11] was “Active” in each case. The viability at 48 h, 10 µM in data set [7] was found to be 97%. This molecule also registered an inhibition in data set [9] of 14.7%. Moreover, the “growth inhibition (GI)” value in data set [12] was “Non-Toxic”.

Turning to `O=C(C=Cc1ccccc1)Nc1ccc(CC2=CC(=O)O/C2=C/Br)cc1`, the Activity was determined as 15037.3 pg/mL in data set [1]; 75.3 pg/mL in data set [4]; 7750 pg/mL in data set [6]; 19550 pg/mL in [13]; 158.2 pg/mL in [15]. In addition, the inhibition at 10 µM in [2] is 70%. Further, the inhibition result in [3], in data set [8], in data set [10] and in data set [14] was “inactive” in each case. The inhibition entry in data set [5] and in [11] was “Active” each time. The viability at 48 h, 10 µM in data set [7] worked out at 104%. The inhibition in data set [9] came out at 12%. Also, the “growth inhibition (GI)” value in data set [12] is “Non-Toxic”.
